High-throughput results deposited in PubChem BioAssay by The Scripps Research Institute Molecular Screening Center.
Most compounds without a hit are left out; they make up all but 1.9% or so of the library.
M4 ag: human M4 muscarinic receptor agonists, primary screen, CHO-K1 cells, Fluo-8 calcium fluorescence; Muscarinic acetylcholine receptor M4 (Homo sapiens), P08173; CHO-K1 hM4/Gqi5; vehicle 0%, full acetylcholine response 100%; activation, % at 3 µM; hit rate 0.14% among 360,000; AID 624127, 2012;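 active means activation above the run mean over all test wells plus 3 SD, cut at about 32% in these data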;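 further: peak over basal fluorescence ratio per well then scaled between controls; 0% = DMSO wells and 100% = acetylcholine at EC100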
CHRM5 PAM: human M5 muscarinic receptor positive allosteric modulators, primary screen, CHO-K1 cells, Fluo-8 calcium fluorescence. Muscarinic acetylcholine receptor M5 (Homo sapiens), P08912. CHO-K1 hM5, ACh EC20 PAM; 0% = ACh EC20, 100% = ACh EC100. activation, % at 3 µM. hit rate 0.3% among 360,000. AID 624038, 2012;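 active means activation above the run cutoff, the mean activation of all test compounds plus 3 SD, cut at about 18% in these data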
Target sequence (P08912 whole entry, looked up): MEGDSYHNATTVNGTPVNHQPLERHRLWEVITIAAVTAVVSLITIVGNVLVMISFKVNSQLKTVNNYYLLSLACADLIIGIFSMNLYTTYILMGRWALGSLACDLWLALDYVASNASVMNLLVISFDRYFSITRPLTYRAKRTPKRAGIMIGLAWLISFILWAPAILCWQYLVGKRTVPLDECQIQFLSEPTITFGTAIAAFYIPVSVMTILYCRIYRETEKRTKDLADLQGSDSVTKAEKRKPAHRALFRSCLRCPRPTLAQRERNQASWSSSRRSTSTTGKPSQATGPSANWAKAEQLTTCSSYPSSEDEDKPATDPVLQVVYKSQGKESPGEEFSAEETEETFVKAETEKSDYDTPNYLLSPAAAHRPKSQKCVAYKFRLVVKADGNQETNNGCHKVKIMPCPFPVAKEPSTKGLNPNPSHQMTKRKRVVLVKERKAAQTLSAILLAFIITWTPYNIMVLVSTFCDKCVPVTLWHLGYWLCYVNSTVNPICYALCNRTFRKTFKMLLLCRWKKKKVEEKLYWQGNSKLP
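Measured by: Fluo-8 calcium fluorescence; material: human M5 receptor in CHO-K1 cells; schedule: Post-acetylcholine fluorescence recording 140 s; benchmarks: low control EC20 acetylcholine (0%), high control EC100 acetylcholine (100%); read-out: Max/basal fluorescence ratio as % of EC20–EC100 ACh window; compound: single dose, 3 µM nominal final test concentration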
CHRM5 agonist: human M5 muscarinic receptor agonists, primary screen, CHO-K1 cells, Fluo-8 calcium fluorescence | Muscarinic acetylcholine receptor M5 (Homo sapiens), P08912 | hit rate 0.19% among 360,000 | activation, % at 3 µM | CHO-K1 hM5 cells; 0% DMSO wells, 100% maximal acetylcholine response | AID 624037, 2012;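 active means activation above the run's mean over test compounds plus 3 SD, cut at about 23% in these data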;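 further: signal is peak over basal fluorescence ratio across the kinetic read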
M5 antag: human M5 muscarinic receptor antagonists, primary screen, CHO cells, Fluo-8 calcium fluorescence; hit rate 0.59% among 360,000; CHO-hM5 cells, ACh EC80; AID 624040, 2012; inhibition, % at 3 µM;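 active means inhibition above a per-plate cutoff, the mean of that plate's test compounds plus 3 SD, cut at about 27% in these data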;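 further: 0% = acetylcholine EC80 with DMSO and 100% = DMSO without agonist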
M4 antag: human M4 muscarinic receptor antagonists, primary screen, CHO cells, Fluo-8 calcium fluorescence; Muscarinic acetylcholine receptor M4 (Homo sapiens), P08173; CHO-hM4 cells, ACh EC80; inhibition, % at 3 µM; hit rate 0.73% among 360,000; AID 624125, 2012;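 active means inhibition above its plate's cutoff, the mean inhibition of sample wells plus 3 SD, cut at about 27% in these data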;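 further: 0% = acetylcholine EC80 with DMSO and 100% = DMSO without agonist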
CHRM4 PAM: human M4 muscarinic receptor positive allosteric modulators, primary screen, CHO-K1 cells, Fluo-8 calcium fluorescence; CHO-K1 hM4/Gqi5, ACh EC20; 0% = ACh EC20, 100% = maximal ACh; AID 624126, 2012; activation, % at 3 µM; hit rate 0.4% among 360,000; Muscarinic acetylcholine receptor M4 (Homo sapiens), P08173;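 active means activation above its plate's cutoff, the mean activation of sample wells plus 3 SD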
An asterisk follows results filed as active; ! = not confirmed by another sample.

SMILES	M4 ag	CHRM5 PAM	CHRM5 agonist	M5 antag	M4 antag	CHRM4 PAM
O=[N+]([O-])c1cc(-n2cnnn2)c(O)c([N+](=O)[O-])c1	1	10	1	4	3	30*
C[C@]12CC[C@H](OS(=O)(=O)O)CC1=CC[C@@H]1[C@@H]2CC[C@]2(C)C(=O)CC[C@@H]12	0	-3	0	3	71*!	-1
CCOC(=O)[C@]12Cc3ccc(C)cc3[C@H]1N(C1CCCCC1)C(=O)c1ccccc12	-3	13	11	6	6	2
O=S(=O)(c1cccc2ccccc12)N1Cc2ccccc2-n2nncc2C1	13	-5	2	10	-9	-8
Nc1ccc(CC(N)c2csc(Nc3ncccn3)n2)cc1 (centres undefined)	0	-8	-1	3	-7	10
O=c1[nH]c2ccccc2n1C1CCN(C(c2cccs2)c2nnnn2Cc2ccccc2)CC1 (centres undefined)	10	-9	2	7	14	-5
O=C1C2CC(CN3CCCCC23)C2CCCCN12 (centres undefined)	1	1	1	3	-14	6
O=C(Nc1cccc(C(F)(F)F)c1)OC1CN2CCC1CC2 (centres undefined)	3	-18	-6	70*	43*	-16
Cc1ccc(CN2Cc3ccc(Br)cc3-n3nncc3C2)cc1	-1	-3	-2	4	-1	-6
CC(C)(C)c1ccc(CSc2cnn(C(C)(C)C)c(=O)c2Cl)cc1	12	-12	12	28*	11	-4
CCOC(=O)C1CCCN(c2ccc([N+](=O)[O-])c3nonc23)C1 (centres undefined)	314*	-37	185*	52*	53*	-31
CCN(CCCl)c1cc(CN(C)C)cc(NC(=O)c2ccc(C(=O)Nc3cc(CN(C)C)cc(N(CC)CCCl)c3)cc2)c1	0	7	-1	8	-4	3
c1ccc(C(OCCN2CCN(c3ncccn3)CC2)c2ccccc2)cc1	3	-21	-16	23	-4	-6
c1ccc(-c2ccc(CN3Cc4ccccc4-n4nncc4C3)cc2)cc1	8	-16	1	18	10	-9
O=[N+]([O-])c1cc([As](=O)(O)O)ccc1O	0	-13	36*	-2	-18	6
Brc1ccc2c(c1)C(OC1CN3CCC1CC3)c1ccccc1CS2 (centres undefined)	10	-19	-1	100*	100*	-41
O=C(Nc1ccc(C(F)(F)F)cc1)OC1CN2CCC1CC2 (centres undefined)	4	-7	-16	6	-5	-20
FC(F)(F)c1ccc(-c2ccc3c(c2)CNCc2cnnn2-3)cc1	4	0	1	-3	-2	-1
O=C(Oc1ccc([N+](=O)[O-])cc1)N1CCC(N2CCCCC2)CC1	0	-4	-8	4	56*	-17
O=C(NCC1=C(c2cccc3ccccc23)C[C@@H]2CC[C@H]1N2Cc1ccco1)c1ccc([N+](=O)[O-])cc1	3	-6	-3	9	8	-8
CC(C)N(CCC(C(N)=O)(c1ccccc1)c1ccccn1)C(C)C (centres undefined)	0	-18	-2	39*!	22	-16
CCCCn1c(=O)c(C(=O)Nc2ncccc2C)c(O)c2ccccc21	33*	-2	9	4	5	-6
CCCCCCn1c(=O)c(C(=O)Nc2ncccc2C)c(O)c2ccccc21	1	3	1	-2	1	-2
CCCCn1nnnc1C(CCSC)N1CCC(n2c(=O)[nH]c3ccccc32)CC1 (centres undefined)	27	-18	14	11	15	-9
CCN1/C(=C/C=C/C2=[N+](CC)c3ccccc3C2(C)C)C(C)(C)c2ccccc21	365*	-24	501*	97*	95*	-14
SMILES	M4 ag	CHRM5 PAM	CHRM5 agonist	M5 antag	M4 antag	CHRM4 PAM
O=c1c2ccccc2nc(-c2ccccc2)n1-c1ccncc1	2	-4	1	-2	8	4
c1ccc(C2CN3CCC2CC3)cc1 (centres undefined)	0	-18	-18	6	11	-13
COc1cccc(C)c1NC1=NCCO1	1	8	1	-1	-12	12
CC1=C(C)CN2CC(C#N)=C(N)C2C1 (centres undefined)	1	-3	3	-6	-18	14
CN(C)c1ccc(/C=C/[N+](=O)[O-])cc1	10	-8	35*	55*	11	1
O=C(CF)NC(NC(=S)Nc1ccccc1O)C(Cl)(Cl)Cl (centres undefined)	1	4	0	6	-12	20*
CN1C(=O)CCC2(C)C1=CCC1C2CCC2(C)C1CCC2(C)O (centres undefined)	2	18*	4	-7	-4	13
CC(=O)Nc1ccc(OC(=O)N2CCCCC2)cc1	0	1	-2	-4	-1	8
C#CCOC(=O)C1=CCCN(C)C1	70*	-16	97*	97*	74*	-19
CCOC(=O)[C@]12Cc3cc(C)ccc3[C@H]1N(C1CCCCC1)C(=O)c1ccccc12	3	9	27*	6	20	-3
